In ChEMBL document CHEMBL1275590, “Novel arylimidamides for treatment of visceral leishmaniasis” (Antimicrob Agents Chemother, 2010):
Active and inactive are the calls of the source.

Columns and labels:
[1] = system: Mus musculus; assay: Toxicity in BALB/c mouse assessed as liver necrosis at 150 mg/kg/day, po; format: organism-based; parameters: route oral; details: in vivo
Method in brief: (§1)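 Female BALB/c mice (n = 5 per dose), dosed once daily for 5 consecutive days p.o. (20 ml/kg) or i.v. (10 ml/kg) with compound in sterile water, prepared fresh daily under yellow light. Vehicle controls n = 5 per route. Clinical observations, body weights, serum chemistry and hematology on day 6 before necropsy; histopathology of formalin-fixed tissues. Chemistry analysed by one-way ANOVA with Dunnett's posttest.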

[2] = Half life in Swiss Webster mouse at 66 mg/kg, po by HPLC-MS/MS analysis; format: ADME, organism-based; parameters: dose 66 mg/kg, route oral; details: in vivo
Method in brief: (§2)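 Male Swiss Webster mice, n = 3 per time point. For i.v., the compound was dissolved in sterile water, diluted 1:1 with 2× saline, and given as a tail-vein bolus over ~10–20 s. For p.o., it was given by gavage in sterile water. Dose volume was 5 ml/kg. Terminal plasma was taken from 5 min to 72 h and measured by HPLC-MS/MS (calibration 2.5–10,000 nM). Parameters came from noncompartmental analysis.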

[3] = system: Mus musculus; assay: Toxicity in BALB/c mouse at 25 mg/kg/day, po administered for five days; format: organism-based; parameters: route oral; details: in vivo
[4] = Tmax in Swiss Webster mouse at 66 mg/kg, po by HPLC-MS/MS analysis; format: ADME, organism-based; parameters: dose 66 mg/kg, route oral; details: in vivo
Method in brief: (§3)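 Male Swiss Webster mice (n = 3 per time point), single dose by oral gavage (sterile water solution) or tail-vein bolus i.v. (water diluted 1:1 with 2× saline, over ~10–20 s); dose volume 5 ml/kg. Terminal blood sampled from 5 min to 72 h postdose; plasma quantified by HPLC-MS/MS (positive-ion SRM). Noncompartmental analysis gave Cmax, Tmax, AUC0-∞, CL, Vss; bioavailability from p.o. versus i.v. exposure.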

[5] = Cmax in Swiss Webster mouse at 131 mg/kg, po by HPLC-MS/MS analysis; format: ADME, organism-based; parameters: dose 131 mg/kg, route oral; details: in vivo; method in brief: as §2
[6] = system: Mus musculus; assay: Toxicity in BALB/c mouse at 150 mg/kg/day, po administered for five days measured on day 5; format: organism-based; parameters: route oral; details: in vivo
Method in brief: (§4)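 Five-day repeat-dose study in female BALB/c mice (n = 5 per dose level): oral dosing once daily for five consecutive days in sterile water prepared fresh daily under yellow light, 20 ml/kg. Vehicle controls received sterile water only. Clinical observations and body weights were recorded, with blood for hematology and serum chemistry taken on day 6 before necropsy. A veterinary pathologist examined formalin-fixed tissues.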

[7] = system: Mus musculus; assay: Toxicity in BALB/c mouse assessed as occurrence of tremor at 10 mg/kg/day, iv administered for five days measured on day 2; format: organism-based; parameters: route intravenous; details: in vivo; method in brief: as §1
[8] = system: Mus musculus; assay: Toxicity in BALB/c mouse assessed as occurrence of tremor at 150 mg/kg/day, po administered for five days measured on day 4; format: organism-based; parameters: route oral; details: in vivo; method in brief: as §1
[9] = system: Mus musculus; assay: Toxicity in BALB/c mouse assessed as hyperactivity at 150 mg/kg/day, po administered for five days measured on day 5; format: organism-based; parameters: route oral; details: in vivo; method in brief: as §1
[10] = system: Mus musculus; assay: Hepatotoxicity in BALB/c mouse assessed as AST level in serum at 10 mg/kg/day, iv administered for five days (Rvb= 65 U/L); format: toxicity, organism-based; parameters: route intravenous; details: in vivo
[11] = system: Mus musculus; assay: Hepatotoxicity in BALB/c mouse assessed as AST level in serum at 150 mg/kg/day, po administered for five days (Rvb= 70 U/L); format: toxicity, organism-based; parameters: route oral; details: in vivo
[12] = system: Mus musculus; assay: Hepatotoxicity in BALB/c mouse assessed as ALT level in serum at 150 mg/kg/day, po administered for five days (Rvb= 36 U/L); format: toxicity, organism-based; parameters: route oral; details: in vivo
[13] = Induction of mutagenicity in Salmonella serovar Typhimurium TA 100 assessed as number of revertant colonies at 5 ug by Ames assay in presence of Aroclor 1254-induced rat liver S9 metabolic activation system; format: toxicity, subcellular, Salmonella enterica subsp. enterica serovar Typhimurium
Method in brief: (§5)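 Ames plate incorporation with S. Typhimurium TA98 and TA100, with or without Aroclor 1254-induced rat liver S9 (10% vol/vol). Compound was dissolved in sterile water and serially diluted to 1–500 μg/plate. Positive controls were 2-nitrofluorene and sodium azide without S9, and 2-aminoanthracene with S9; sterile water and DMSO served as vehicles. Revertant colonies and background lawn were scored. A mutagen was defined as a mean revertant count at least 2-fold over solvent control. Single experiment.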

[14] = Induction of mutagenicity in Salmonella serovar Typhimurium TA 98 assessed as number of revertant colonies at 5 ug by Ames assay; format: toxicity, Salmonella enterica subsp. enterica serovar Typhimurium; details: in vivo; method in brief: as §5
[15] = Induction of mutagenicity in Salmonella serovar Typhimurium TA 98 assessed as number of revertant colonies at 10 ug by Ames assay; format: toxicity, Salmonella enterica subsp. enterica serovar Typhimurium; details: in vivo; method in brief: as §5
[16] = system: Leishmania donovani; assay: Antileishmanial activity against Leishmania donovani promastigotes in po dosed BALB/c mouse assessed as inhibition of liver parasitemia; format: functional, organism-based
Method in brief: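 Murine VL model in L. donovani-infected mice. Compounds were dissolved in water and given i.p. or p.o. once daily for 5 days (4 days for one i.p. regimen). Liver parasitemia was compared with untreated controls by unpaired Student's t test, P ≤ 0.05.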

[17] = system: Leishmania donovani; assay: Antileishmanial activity against Leishmania donovani WR378 infected in golden Syrian hamster assessed as reduction in spleen parasitemia at 30 mg/kg/day, po administered for five days; format: functional; details: 120 h
Method in brief: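 11-day golden hamster VL model adapted from an 8-day method, using L. donovani WR378 metacyclic promastigotes. Dosing was oral, once daily for 5 days. Animals were euthanized on day 11 post-infection. Liver, spleen and femoral bone marrow (flushed with Schneider's medium) were harvested.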

[18] = Tmax in Swiss Webster mouse at 5 mg/kg, iv by HPLC-MS/MS analysis; format: ADME, organism-based; parameters: dose 5 mg/kg, route intravenous; details: in vivo; method in brief: as §3
[19] = Tmax in Swiss Webster mouse at 70 mg/kg, po by HPLC-MS/MS analysis; format: ADME, organism-based; parameters: dose 70 mg/kg, route oral; details: in vivo; method in brief: as §3
[20] = system: Mus musculus; assay: Volume of distribution in Swiss Webster mouse at 70 mg/kg, po by HPLC-MS/MS analysis; format: ADME, organism-based; parameters: dose 70 mg/kg, route oral; details: in vivo
Method in brief: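 Male Swiss Webster mice (n = 3 per time point) got a single oral gavage dose in sterile water, 5 ml/kg. The 5 mM formulation was a clear solution; the 20 and 40 mM formulations were gelatinous. Terminal blood was collected from 5 min to 72 h postdose, and plasma was analysed by HPLC-MS/MS. Volume of distribution came from noncompartmental analysis.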

[21] = Oral bioavailability in Swiss Webster mouse at 70 mg/kg by HPLC-MS/MS analysis; format: ADME, organism-based; details: in vivo; method in brief: as §3
[22] = system: Mus musculus; assay: Toxicity in BALB/c mouse at 100 mg/kg/day, po administered for five days; format: organism-based; parameters: route oral; details: in vivo; method in brief: as §4
[23] = system: Mus musculus; assay: Toxicity in BALB/c mouse assessed as occurrence of tremor at 20 mg/kg/day, iv administered for five days measured on day 2; format: organism-based; parameters: route intravenous; details: in vivo; method in brief: as §1
[24] = system: Mus musculus; assay: Renal toxicity in BALB/c mouse assessed as blood urea nitrogen level in serum at 30 mg/kg/day, iv administered for five days (Rvb= 20 mg/dl); format: organism-based; parameters: route intravenous; details: in vivo; method in brief: as §1
[25] = system: Mus musculus; assay: Hepatotoxicity in BALB/c mouse assessed as alkaline phosphatase level in serum at 30 mg/kg/day, iv administered for five days (Rvb= 134 U/L); format: toxicity, organism-based; parameters: route intravenous; details: in vivo
[26] = system: Mus musculus; assay: Renal toxicity in BALB/c mouse assessed as blood urea nitrogen level in serum at 150 mg/kg/day, po administered for five days (Rvb= 29 mg/dl); format: organism-based; parameters: route oral; details: in vivo; method in brief: as §1
[27] = Induction of mutagenicity in Salmonella serovar Typhimurium TA 98 assessed as number of revertant colonies at 1 ug by Ames assay in presence of Aroclor 1254-induced rat liver S9 metabolic activation system; format: toxicity, subcellular, Salmonella enterica subsp. enterica serovar Typhimurium; method in brief: as §5
[28] = Drug level in Swiss Webster mouse liver at 5 mg/kg, iv after 2 hrs by HPLC/UV analysis; details: read-out: Drug uptake

With `CCOc1cc(NC(=N)c2ccccn2)ccc1-c1ccc(-c2ccc(NC(=N)c3ccccn3)cc2OCC)o1` the Activity [1] was “Toxic”, the half-life [2] was 30 h and the Activity [3] was “Non-toxic”. For the same compound, the Tmax [4] was 2 h, the Cmax [5] was 1.68 µM and the Activity [6] was “Toxic”. For the same compound, the Activity [7] was “Toxic”, the Activity [8] was “Toxic” and the Activity [9] was “Toxic”. For the same compound, the Activity [10] was 80 U/L, the Activity [11] was 770 U/L and the Activity [12] was 220 U/L.
In the case of `CC(C)Oc1cc(NC(=N)c2ccccn2)ccc1-c1ccc(-c2ccc(NC(=N)c3ccccn3)cc2OC(C)C)o1`, the Activity [13] is reported as 154, the Activity [14] is reported as 29 and the Activity [15] is reported as 29. The Activity [16] was “Active”, the inhibition in vivo at 30 mg/kg/day [17] was 67% and the Tmax [18] was 5 min. For the same compound, the Tmax [19] was 1 h, the Vd [20] was 54 L/kg and the bioavailability [21] was 10.4%. The Activity [22] was “Non-toxic”, the Activity [23] was “Toxic” and the Activity [24] was 24 mg/dL. The Activity [25] was 118 U/L, the Activity [26] was 29 U/L and the Activity [27] was 43. For the same compound, the concentration at 2 h [28] was 18.7 µM.
